ChEMBL document CHEMBL1127455, “8-Azaxanthine derivatives as antagonists of adenosine receptors” (J Med Chem, 1994)
pKi: −log10 of the molar value.

Assays:
[1] = target: T1, Adenosine receptor A1 (Bos taurus, UniProt P28190); test: Affinity for A1 adenosine receptor by displacement of […] in bovine brain cortical membrane; d= Inactive at highest tested concentration 30 uM; format: tissue-based
T1 sequence (P28190 whole entry): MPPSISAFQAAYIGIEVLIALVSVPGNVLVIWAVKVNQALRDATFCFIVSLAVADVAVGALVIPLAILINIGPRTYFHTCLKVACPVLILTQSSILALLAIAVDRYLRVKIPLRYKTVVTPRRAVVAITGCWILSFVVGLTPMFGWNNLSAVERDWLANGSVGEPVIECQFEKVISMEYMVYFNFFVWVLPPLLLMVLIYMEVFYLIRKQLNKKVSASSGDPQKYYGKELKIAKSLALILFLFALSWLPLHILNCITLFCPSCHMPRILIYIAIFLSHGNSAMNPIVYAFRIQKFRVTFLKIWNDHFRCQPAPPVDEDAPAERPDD
Outline: (§1)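 Bovine cerebral cortex was homogenized in ice-cold 0.32 M sucrose with protease inhibitors and spun at 1000g, then 48000g, at 4 °C. The pellet was treated with adenosine deaminase (2 units/mL) at 37 °C for 60 min. Membranes (0.2-0.3 mg protein) were incubated in triplicate with about 1.2 nM [³H]CHA in Tris-HCl pH 7.7 with MgCl₂ at 25 °C for 45 min. Nonspecific binding was defined with 50 μM R-PIA. Binding was ended by GF/C filtration. Compounds were added in DMSO (2% solvent), up to 30 μM. IC50 was read from semilog plots, and Ki was derived using Kd 10.5 nM.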

[2] = target: T1, Adenosine receptor A1; test: Affinity to A1 adenosine receptor was measured by the displacement of […] in bovine brain cortical membrane; format: cell membranes; outline: as §1
[3] = target: Adenosine receptor A2a (Bos taurus); test: Affinity to A2 adenosine receptor was measured by the displacement of [3H]-CGS- 21680 in bovine brain striatal membrane
[4] = species on record: Bos taurus; test: Ratio between the Ki values of A2 and A1 receptors
[5] = system: Adenosine A2 receptor (Bos taurus); test: Displacement of [3H]-CGS- 21680 from A2 adenosine receptor in bovine brain striatal membrane at […]; conditions: Striatum

Ki [1]	pKi [2]	pKi [3]	Ratio [4]	inhibition [5] [%]	SMILES
Not Active					Cn1c(=O)c2nn[nH]c2n(C)c1=O
	4.96	3.53	26		Cn1c(=O)c2c(nnn2C2CCCC2)n(C)c1=O
	6.47	5.00	29		CCCn1c(=O)c2c(nnn2C2CCCC2)n(CCC)c1=O
	4.36				CCCn1c(=O)c2c(nnn2-c2ccc(Cl)cc2N)n(CCC)c1=O
Not Active					Cn1c(=O)c2c(nnn2C)n(C)c1=O
	5.74	4.87	7.5		CCCn1c(=O)c2c(nnn2C2CCCCC2O)n(CCC)c1=O (centres undefined)
	4.51	4.31	1.6		Cn1c(=O)c2nn(C3CC4CCC3C4)nc2n(C)c1=O (centres undefined)
	4.44	3.60	6.9		Cn1c(=O)c2nn(C3CCCCC3)nc2n(C)c1=O
	5.89	4.89	10		CCCn1c(=O)c2nn(C3CCCC3)nc2n(CCC)c1=O
	4.74	5.35	0.25		Cn1c(=O)c2c(nnn2C2CC3CCC2C3)n(C)c1=O (centres undefined)
Not Active					Cn1c(=O)c2nn(C3CCCCC3O)nc2n(C)c1=O (centres undefined)
	5.82				CCCn1c(=O)c2nn(-c3ccc(Cl)cc3N)nc2n(CCC)c1=O
	4.85				Cn1c(=O)c2c(nnn2-c2ccc(Cl)cc2N)n(C)c1=O
	4.62				Cn1c(=O)c2nn(-c3ccc(Cl)cc3N)nc2n(C)c1=O
	3.96	4.24	0.5		Cn1c(=O)c2nn(C3CCCC3)nc2n(C)c1=O
	5.80	4.66	13		CCCn1c(=O)c2nn(C3CCCCC3)nc2n(CCC)c1=O
	3.94				Cn1c(=O)c2c(nnn2C2CCCCC2O)n(C)c1=O (centres undefined)
Not Active		4.28			Cn1nc2c(=O)n(C)c(=O)n(C)c2n1
	5.85			20	CCCn1c(=O)c2nn(C3CCCCC3O)nc2n(CCC)c1=O (centres undefined)
	5.96				CCCn1c(=O)c2c(nnn2C2CCCCC2)n(CCC)c1=O
	4.64	5.08	0.36		Cn1c(=O)c2c(nnn2C2CCCCC2)n(C)c1=O

SMILES	Ki [1]	pKi [2]	pKi [3]	Ratio [4]	inhibition [5] [%]
Cn1c(=O)c2c(ncn2C)n(C)c1=O [CAFFEINE]		4.54			
